# Experimental data: ChEMBL document CHEMBL4765436, “Discovery, structure-activity relationship study and biological evaluation of 2-thioureidothiophene-3-carboxylates as a novel class of C-X-C chemokine receptor 2 (CXCR2) antagonists” (Eur J Med Chem, 2020)
# Calls of active or inactive are those of the source. The calls are words filed in the database; no cut-off is given here.
# Tests used:
# [1] = biological target: T1, C-X-C chemokine receptor type 2 (Homo sapiens, UniProt P25025); assay: Antagonist activity at CXCR2 (unknown origin) expressed in U2OS cells cotransfected with beta-arrestin/TEV protease fusion protein and beta-lactamase assessed as inhibition of CXCL8-induced beta arrestin2 recruitment preincubated for 30 mins followed by CXCL8 stimulation and measured after 5 hrs by FRET based fluorescence/Tango assay; assay type: cell-based
# T1 sequence (P25025 whole entry): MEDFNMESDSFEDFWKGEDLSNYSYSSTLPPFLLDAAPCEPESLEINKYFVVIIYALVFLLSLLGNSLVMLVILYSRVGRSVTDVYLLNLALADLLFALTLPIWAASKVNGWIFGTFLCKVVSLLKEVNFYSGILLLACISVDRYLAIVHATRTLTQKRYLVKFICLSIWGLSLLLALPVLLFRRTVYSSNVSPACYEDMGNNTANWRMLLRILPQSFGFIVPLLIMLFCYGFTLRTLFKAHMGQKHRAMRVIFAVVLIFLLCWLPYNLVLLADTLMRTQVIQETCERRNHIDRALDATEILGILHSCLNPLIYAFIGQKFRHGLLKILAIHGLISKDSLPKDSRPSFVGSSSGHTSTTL
# [2] = biological target: C-X-C chemokine receptor type 4 (Homo sapiens, UniProt P61073); assay: Antagonist activity at CXCR4 (unknown origin) expressed in U2OS cells cotransfected with beta-arrestin/TEV protease fusion protein and beta-lactamase assessed as inhibition of SDF1-alpha-induced beta arrestin2 recruitment preincubated for 30 mins followed by SDF1-alpha stimulation and measured after 5 hrs by FRET based fluorescence/Tango assay
# Translocator protein [3] = biological target: T2, Translocator protein (Homo sapiens, UniProt P30536); assay: Inhibition of PBR (unknown origin) at 10 uM by radioligand binding assay relative to control
# Method in brief: (§1)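 Primary radioligand binding screen across 50 GPCRs at a single concentration of 10 μM. Compounds with ≥50% inhibition went on to secondary binding.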
# [4] = biological target: T3, Alpha-2A adrenergic receptor (Homo sapiens) (UniProt P08913); assay: Inhibition of alpha 2a-adrenergic receptor (unknown origin) at 10 uM by radioligand binding assay relative to control; method in brief: as §1
# T3 sequence (whole entry): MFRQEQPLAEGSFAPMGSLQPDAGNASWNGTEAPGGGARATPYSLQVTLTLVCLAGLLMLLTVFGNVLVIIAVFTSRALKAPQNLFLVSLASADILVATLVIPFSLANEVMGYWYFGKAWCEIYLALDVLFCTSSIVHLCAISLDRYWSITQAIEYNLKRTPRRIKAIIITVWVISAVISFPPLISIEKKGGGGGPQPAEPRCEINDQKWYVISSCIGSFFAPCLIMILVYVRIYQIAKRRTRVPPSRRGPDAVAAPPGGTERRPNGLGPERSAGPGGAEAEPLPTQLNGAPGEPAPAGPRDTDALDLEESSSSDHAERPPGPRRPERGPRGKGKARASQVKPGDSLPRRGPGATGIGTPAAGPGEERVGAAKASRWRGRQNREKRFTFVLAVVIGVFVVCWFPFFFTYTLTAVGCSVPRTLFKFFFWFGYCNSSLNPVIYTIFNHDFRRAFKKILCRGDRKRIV
# Translocator protein [5] = biological target: T2, Translocator protein; assay: Inhibition of PBR (unknown origin) by radioligand binding assay
# Method in brief: (§2)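 Secondary radioligand binding assay determining equilibrium binding affinity (Ki).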
# [6] = biological target: T4, Alpha-2A adrenergic receptor (Homo sapiens, UniProt P08913); assay: Inhibition of alpha 2a-adrenergic receptor (unknown origin) by radioligand binding assay; method in brief: as §2
# T4 sequence (P08913 whole entry): T3 sequence (whole entry)
# [7] = biological target: T5, C-X-C chemokine receptor type 2 (Homo sapiens) (UniProt P25025); assay: Antagonist activity at CXCR2 (unknown origin) expressed in HEK293T cells cotransfected with GFP and p22F assessed as inhibition of CXCL8-reduced cAMP production at 10 uM incubated for 10 mins followed by CXCL8 stimulation and measured after 10 mins by luminescence based assay; assay type: functional, cell-based; conditions: time 20.0 min
# T5 sequence (whole entry): T1 sequence (P25025 whole entry)
# Method in brief: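 293T-CXCR2-GFP-p22F cells express a cAMP-sensitive firefly luciferase. They were seeded at 30000 cells/well overnight in CO2-independent medium with 10% FBS, then incubated with 1% cAMP reagent for 2 h at 37 °C. Cells were pretreated with compound for 10 min, given CXCL8 (50 nM) for 10 min, then stimulated with forskolin (50 μM) until maximal signal (~80 min). Luminescence read-out.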
# [8] = biological target: T5, C-X-C chemokine receptor type 2 (Homo sapiens); assay: Antagonist activity at CXCR2 (unknown origin) expressed in HEK293T cells cotransfected with GFP assessed as inhibition of CXCL8-induced ERK1/2 phosphorylation pretreated at 10 to 30 uM followed by treated with CXCL8 by immunoblot assay; assay type: cell-based; conditions: filed as antagonist, dose 10-30 µM
# Method in brief: (§3)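 293T-CXCR2-GFP cells (5 x 10^5/well) were attached overnight, treated with compounds and lysed in RIPA buffer with protease/phosphatase inhibitors. Lysates were normalized by BCA and resolved on 10% SDS-PAGE. Blots were probed overnight at 4 °C with antibodies (1:500-1:1000) to p-ERK1/2, p-JNK, p-cJUN or p-p38, then with a fluorescent secondary antibody, and imaged by infrared imaging.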
# [9] = biological target: T5, C-X-C chemokine receptor type 2 (Homo sapiens); assay: Antagonist activity at CXCR2 (unknown origin) expressed in HEK293T cells cotransfected with GFP assessed as inhibition of CXCL8-induced p38 phosphorylation at 10 to 30 uM post CXCL8 treatment by immunoblot assay; assay type: cell-based; conditions: dose 10-30 µM; method in brief: as §3
# [10] = biological target: T5, C-X-C chemokine receptor type 2 (Homo sapiens); assay: Antagonist activity at CXCR2 (unknown origin) expressed in HEK293T cells cotransfected with GFP assessed as inhibition of CXCL8-induced JNK phosphorylation at 10 to 30 uM post CXCL8 treatment by immunoblot assay; assay type: cell-based; conditions: dose 10-30 µM; method in brief: as §3
# [11] = biological target: T5, C-X-C chemokine receptor type 2 (Homo sapiens); assay: Antagonist activity at CXCR2 (unknown origin) expressed in HEK293T cells cotransfected with GFP assessed as inhibition of CXCL8-induced cJUN phosphorylation at 10 to 30 uM post CXCL8 treatment by immunoblot assay; assay type: cell-based; conditions: dose 10-30 µM; method in brief: as §3
# [12] = biological target: T5, C-X-C chemokine receptor type 2 (Homo sapiens); assay: Antagonist activity at CXCR2 (unknown origin) expressed in HEK293T cells cotransfected with GFP assessed as inhibition of CXCL8-induced AKT phosphorylation at 10 to 30 uM post CXCL8 treatment by immunoblot assay; assay type: cell-based; conditions: dose 10-30 µM
# U2OS = assay: Antimigratory activity against human U2OS cells overexpressing CXCR2/bla assessed as reduction in CXCL8-mediated wound closure at 10 uM incubated for 20 mins followed by CXCL8 stimulation and measured after 24 hrs by Giemsa staining based scratch wound healing assay; assay type: functional, cell-based; conditions: time 24.3 hrs
# Method in brief: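 CXCR2-bla U2OS cells were seeded at 35000/well in DMEM with 1% FBS overnight and scratched with a pipette tip. Compounds (10 μM) were added for 20 min, then CXCL8 (60 nM) for 24 h; unstimulated wells served as control. Cells were methanol-fixed, Giemsa-stained and imaged by transmitted light. Two independent experiments were run in duplicate.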
# SK-OV-3 = assay: Inhibition of colony formation in human SK-OV-3 cells at 8.9 to 20 uM incubated for 7 to 10 days in presence of doxorubicin by crystal violet staining based assay; assay type: functional, cell-based; conditions: dose 8.9-20 µM, time 7-10 day
# Method in brief: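 Colony formation: cells were seeded at 300/well, attached overnight, then treated with compounds for 7-10 days until colonies formed in DMSO wells. Colonies were stained with 0.05% crystal violet for 30 min and washed with water.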
# Sequence of C-X-C chemokine receptor type 4 (P61073 whole entry, the tested form may be a part): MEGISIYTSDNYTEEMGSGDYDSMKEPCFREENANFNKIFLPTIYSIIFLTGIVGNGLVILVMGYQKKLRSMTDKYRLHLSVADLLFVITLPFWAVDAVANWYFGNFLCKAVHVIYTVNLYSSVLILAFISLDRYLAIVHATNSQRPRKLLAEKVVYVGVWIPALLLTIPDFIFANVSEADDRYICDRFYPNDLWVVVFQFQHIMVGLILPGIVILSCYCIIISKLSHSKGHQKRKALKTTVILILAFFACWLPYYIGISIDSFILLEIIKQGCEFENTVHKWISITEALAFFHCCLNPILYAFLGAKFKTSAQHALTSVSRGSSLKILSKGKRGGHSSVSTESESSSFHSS
# T2 sequence (P30536 whole entry): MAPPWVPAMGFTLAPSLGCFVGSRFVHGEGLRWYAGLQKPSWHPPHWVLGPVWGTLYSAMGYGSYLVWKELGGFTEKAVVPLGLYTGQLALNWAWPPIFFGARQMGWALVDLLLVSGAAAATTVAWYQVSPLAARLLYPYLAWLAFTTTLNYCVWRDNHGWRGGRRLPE
IC50 [1] [µM],IC50 [2] [µM],SMILES,also measured
2.1,11.7,CCOC(=O)c1c(NC(=S)Nc2ccc(F)cc2)sc2c1C(C)CCC2 (stereo not given),–
10.6,> 10,CC1CCCc2sc(NC(=S)Nc3ccc(OC(F)(F)F)cc3)c(C(=O)OC(C)(C)C)c21 (stereo not given),–
4.4,11.5,CCOC(=O)c1c(NC(=S)Nc2ccc(OC)cc2)sc2c1C(C)CCC2 (stereo not given),–
1.9,26.7,CCOC(=O)c1c(NC(=S)Nc2ccc3c(c2)OC(F)(F)O3)sc2c1C(C)CCC2 (stereo not given),–
7.7,> 10,CCOC(=O)c1c(NC(=S)Nc2ccc(OC)c(OC)c2)sc2c1C(C)CCC2 (stereo not given),–
6.8,> 10,CC1CCCc2sc(NC(=S)Nc3ccc(OC(C)(C)C)cc3)c(C(=O)OC(C)(C)C)c21 (stereo not given),–
3,8.9,CCOC(=O)c1c(NC(=S)Nc2cccc(OC)c2)sc2c1C(C)CCC2 (stereo not given),–
2.7,> 10,COc1cccc(NC(=S)Nc2sc3c(c2C(=O)OC(C)(C)C)C(C)CCC3)c1 (stereo not given),–
7.5,12,CCOC(=O)c1c(NC(=S)Nc2ccccc2F)sc2c1C(C)CCC2 (stereo not given),–
7,> 10,CCOC(=O)c1c(NC(=S)Nc2ccc(C(C)(C)C)cc2)sc2c1C(C)CCC2 (stereo not given),–
> 10,> 10,CC1CCCc2sc(NC(=S)Nc3ccc(N4CCN(C)CC4)cc3)c(C(=O)OC(C)(C)C)c21 (stereo not given),–
2.5,11.9,CC1CCCc2sc(NC(=S)Nc3ccccc3)c(C(=O)OC(C)(C)C)c21 (stereo not given),–
> 30,> 10,CCOC(=O)c1c(NC(=S)Nc2ccccc2O)sc2c1C(C)CCC2 (stereo not given),–
> 30,> 10,CCOC(=O)c1c(NC(=S)Nc2ccc(N)cc2)sc2c1C(C)CCC2 (stereo not given),–
2,14.6,CCOC(=O)c1c(NC(=S)Nc2ccc(C(F)(F)F)cc2)sc2c1C(C)CCC2 (stereo not given),–
> 30,11.7,CCOC(=O)c1c(NC(=S)Nc2ccc(O)cc2)sc2c1C(C)CCC2 (stereo not given),–
3.9,> 10,CCOC(=O)c1c(NC(=S)Nc2ccc(N(C)C)cc2)sc2c1C(C)CCC2 (stereo not given),–
5.7,> 10,COc1ccc(NC(=S)Nc2sc3c(c2C(=O)OC(C)(C)C)C(C)CCC3)cc1OC (stereo not given),–
2.2,12.7,CCOC(=O)c1c(NC(=S)Nc2ccc(OC(F)(F)F)cc2)sc2c1C(C)CCC2 (stereo not given),–
6.4,> 10,CCOC(=O)c1c(NC(=S)Nc2ccccc2)sc2c1C(C)CCC2 (stereo not given),–

# Continued, compound first:
SMILES,IC50 [1] [µM],IC50 [2] [µM],also measured
CC(C)(C)OC(=O)c1c(NC(=S)Nc2ccc(OC(F)(F)F)cc2)sc2c1CCOC2,1.6,> 30,–
CC1CCCc2sc(NC(=S)Nc3ccccc3)c(C(=O)NCc3ccccc3)c21 (stereo not given),2.5,> 30,–
CCOC(=O)c1c(NC(=S)NC(=O)c2ccccc2)sc2c1C(C)CCC2 (stereo not given),> 10,> 10,–
CCOC(=O)c1c(NC(=S)Nc2cnccn2)sc2c1C(C)CCC2 (stereo not given),> 10,> 10,–
CC1CCCc2sc(NC(=S)Nc3ccccc3)c(C(N)=O)c21 (stereo not given),> 30,> 10,–
CC(C)(C)OC(=O)c1c(NC(=S)Nc2ccccc2)sc2c1CCN(Cc1ccccc1)C2,> 10,> 10,–
CCOC(=O)c1c(NC(=S)NCc2ccccc2)sc2c1C(C)CCC2 (stereo not given),6.7,> 20,–
CC(C)(C)OC(=O)c1c(NC(=S)Nc2ccccc2)sc2c1CCCC2,1.8,> 10,–
CN1CCc2c(sc(NC(=S)Nc3ccccc3)c2C(=O)OC(C)(C)C)C1,> 10,> 10,–
CC1CCCc2sc(NC(=S)Nc3ccc4c(c3)OC(F)(F)O4)c(C(=O)OC(C)(C)C)c21 (stereo not given),> 10,> 10,–
CC(C)(C)OC(=O)c1c(NC(=S)Nc2ccccc2)sc2c1COC(C)(C)C2,> 10,> 10,–
CC1CCCc2sc(NC(=S)Nc3ccccc3)c(C(=O)O)c21 (stereo not given),6.7,> 10,–
CC1CCCc2sc(NC(=S)Nc3ccccc3)c(C(=O)Nc3ccccc3)c21 (stereo not given),2.7,> 10,–
CC(C)(C)OC(=O)c1c(NC(=S)Nc2ccccc2)sc2c1CCNC2,8.7,> 10,–
CC(C)OC(=O)c1c(NC(=S)Nc2ccccc2)sc2c1C(C)CCC2 (stereo not given),2.7,9.3,–
C[C@H](NC(=S)Nc1sc2c(c1C(=O)OC(C)(C)C)CCOC2)c1ccccc1,2.4,> 30,–
CC(C)(C)OC(=O)c1c(NC(=S)Nc2ccccc2)sc2c1CCOC2,2.3,> 30,–
O=C(Nc1ccccc1)c1c(NC(=S)Nc2ccc(F)cc2)sc2c1CCOC2,> 10,> 10,–
CC(C)(C)OC(=O)c1c(NC(=S)Nc2ccccc2)sc2c1CCCO2,4.1,> 10,–
CNC(=O)c1c(NC(=S)Nc2ccccc2)sc2c1C(C)CCC2 (stereo not given),> 10,> 10,–
CCOC(=O)NC(=S)Nc1sc2c(c1C(=O)OCC)C(C)CCC2 (stereo not given),8.7,> 10,–
COc1ccc(NC(=S)Nc2sc3c(c2C(=O)OC(C)(C)C)CCOC3)cc1OC,3.4,> 10,–
C[C@@H](NC(=S)Nc1sc2c(c1C(=O)OC(C)(C)C)CCOC2)c1ccccc1,1.6,> 30,inhibition (Translocator protein [3]): 64%; inhibition [4]: 59%; Ki (Translocator protein [5]): > 10 µM; Ki [6]: > 10 µM; Activity [7]: inactive; Activity [8]: Active; Activity [9]: inactive; Activity [10]: inactive; Activity [11]: inactive; Activity [12]: inactive; inhibition (U2OS): Active; inhibition (SK-OV-3): Active
CC1CCCc2sc(NC(=S)Nc3ccc(Oc4ccccc4)cc3)c(C(=O)OC(C)(C)C)c21 (stereo not given),> 10,> 10,–
